Results taken from PMC6099358 (Diabetes, Obesity & Metabolism, 2018).

What was measured:
[1] = system: Japanese participants with T1DM; assay: 24-hour urinary glucose excretion; format: in vivo, human; conditions: for placebo-corrected adjusted mean (95% CI) change from baseline in 24-hour UGE: Day 7
Procedure, shortened: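 Japanese adults with T1DM on multiple daily insulin injections, after a 2-week placebo run-in, were randomized 1:1:1:1 to oral test compound 2.5, 10 or 25 mg or placebo once each morning for 4 weeks. All urine was collected over 24 h at baseline and Days 1, 7 and 28. Day-7 change was analysed by ANCOVA (baseline covariate) with LOCF.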

[2] = system: Japanese participants with T1DM; assay: Weekly recorded insulin dose; format: in vivo, human; conditions: for recorded insulin dose adjusted mean difference vs placebo (95% CI): Week 4; for % of adjusted mean change from baseline in recorded insulin dose (reduction from baseline): within Week 4
Procedure, shortened: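 Participants recorded basal and bolus insulin doses in a diary. Weekly totals were compiled during 4 weeks of once-daily oral test compound or placebo. At randomization, HbA1c 7.5–<8% prompted a 10% cut in daily insulin; otherwise dosing was at investigator discretion. Changes were analysed by ANCOVA with baseline covariate.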

[3] = system: Japanese participants with T1DM; assay: Continuous glucose monitoring; format: in vivo, human; conditions: within Week 4, CGM
Procedure, shortened: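 A blinded professional CGM device was worn from Day −6 to Day 28 during once-daily oral test compound or placebo. Glucose exposure was taken as mean daily glucose AUC. Variability was taken as glucose interquartile range, plus % time at ≤70, >70 to ≤180 and >180 mg/dL. Week-4 changes from baseline are adjusted means.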

[4] = system: Japanese participants with T1DM; assay: Ketogenesis markers; format: in vivo, human; conditions: after 4 weeks of treatment
Procedure, shortened: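 Serum β-hydroxybutyrate was sampled on Days −1, 1, 7 and 8 and measured by a contract laboratory. The change from baseline in AUC0–24h was calculated on Day 7. Day-28 levels were measured among the laboratory safety parameters and summarised descriptively.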

[5] = system: Japanese participants with T1DM; assay: Laboratory safety parameters; format: in vivo, human; conditions: empagliflozin groups, Day 28
Procedure, shortened: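 Blood and urine were collected on Days 1, 7 and 28 of once-daily oral dosing with test compound or placebo. They were measured centrally and summarised descriptively in the treated set.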

[6] = system: Japanese participants with T1DM; assay: Adverse events and hypoglycaemic episodes during 4-week double-blind treatment; format: in vivo, human; conditions: 4 weeks
Procedure, shortened: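 In a double-blind, 4-week study, participants took test compound 2.5, 10 or 25 mg or placebo orally once daily. Adverse events were coded in MedDRA 19.1. Hypoglycaemic events were based on scheduled blood glucose tests and/or CGM. Special-interest events included genital and urinary infections and volume depletion. Severe hypoglycaemia and DKA were adjudicated externally. Results were summarised descriptively in all treated participants.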

[7] = system: participants with T2DM with established cardiovascular disease; conditions: cited from earlier work
Body weight = format: in vivo, human; conditions: Day 28
Procedure, shortened: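 T1DM participants on multiple daily insulin injections took oral test compound or placebo once daily for 4 weeks. Body weight was measured on Day 28. Change from baseline was analysed by ANCOVA, with treatment as a fixed effect and baseline as a linear covariate.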

[8] = Pharmacokinetics of empagliflozin in plasma; format: in vivo, human
Procedure, shortened: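 Blood and urine were sampled on Days 1 and 28 of 4-week once-daily oral dosing (2.5, 10, 25 mg). Concentrations were measured by validated LC-MS/MS. Steady state was judged from troughs on Days 2, 7, 14, 21, 27, 28 and 29. Cmax, AUC and t1/2,ss were derived non-compartmentally. Timepoint statistics required ≥2/3 of values within the validated range.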

[9] = system: Japanese participants with T1DM; assay: HbA1c and fasting plasma glucose; format: in vivo, human; conditions: Day 28
Procedure, shortened: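 During 4 weeks of once-daily oral test compound or placebo, blood was drawn for HbA1c on Days 1 and 28. FPG was sampled on Days −1, 1, 2, 7, 8, 14, 21, 28 and 29. Samples were assayed at a central laboratory. Changes from baseline were analysed by ANCOVA (treatment fixed, baseline covariate).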

[10] = system: Japanese participants with T2DM; conditions: 10 mg, Day 28, Japanese T2DM; cited from earlier work

OC[C@H]1O[C@@H](c2ccc(Cl)c(Cc3ccc(O[C@H]4CCOC4)cc3)c2)[C@H](O)[C@@H](O)[C@@H]1O [empagliflozin]
placebo-corrected adjusted mean (95% CI) change from baseline in 24-hour UGE ([1]; 2.5 mg once daily): 65.10 [43.29, 86.90] g/24 h
adjusted effect on UGE ([1]; 2.5 mg, Day 28, Japanese T1DM): 91.0 g/24 h
placebo-corrected adjusted mean (95% CI) change from baseline in 24-hour UGE ([1]; 10 mg once daily): 81.19 [58.80, 103.58] g/24 h
placebo-corrected adjusted mean (95% CI) change from baseline in 24-hour UGE ([1]; 25 mg once daily): 98.11 [75.91, 120.31] g/24 h
recorded insulin dose adjusted mean difference vs placebo (95% CI) ([2]; 2.5 mg): −0.08 U/kg
% of adjusted mean change from baseline in recorded insulin dose (reduction from baseline) ([2]; 2.5 mg): −20.5%
recorded insulin dose adjusted mean difference vs placebo (95% CI) ([2]; 10 mg): −0.10 U/kg
% of adjusted mean change from baseline in recorded insulin dose (reduction from baseline) ([2]; 10 mg): −23.3%
recorded insulin dose adjusted mean difference vs placebo (95% CI) ([2]; 25 mg): −0.09 U/kg
% of adjusted mean change from baseline in recorded insulin dose (reduction from baseline) ([2]; 25 mg): −24.2%
IQR of glucose adjusted mean difference vs placebo (95% CI) ([3]; 2.5 mg): -23.08 mg/dL
MDAUC of glucose adjusted mean difference vs placebo (95% CI) ([3]; 2.5 mg): -558 mg·h/dL
IQR of glucose adjusted mean difference vs placebo (95% CI) ([3]; 10 mg): -13.08 mg/dL
MDAUC of glucose adjusted mean difference vs placebo (95% CI) ([3]; 10 mg): -338 mg·h/dL
IQR of glucose adjusted mean difference vs placebo (95% CI) ([3]; 25 mg): -22.09 mg/dL
MDAUC of glucose adjusted mean difference vs placebo (95% CI) ([3]; 25 mg): -514 mg·h/dL
highest individual serum BHB level [4]: approximately 0.8 mmol/L
mean serum BHB levels ([4]; all doses): < 0.5 mmol/L
changes from baseline in laboratory safety parameters (overall) [5]: no significant changes from baseline
Asymptomatic hypoglycaemia with PG ≤70 mg/dL, rate ([6]; 2.5 mg): 5.1 episodes per 30 days per participant
Asymptomatic hypoglycaemia with PG ≤70 mg/dL, total number of episodes ([6]; 2.5 mg): 62 episodes
Death ([6]; 2.5 mg): 0 (0) % (n) of participants
Decreased renal function ([6]; 2.5 mg): 0 (0) % (n) of participants
Events consistent with UTI ([6]; 2.5 mg): 0 (0) % (n) of participants
Events consistent with genital infection ([6]; 2.5 mg): 7.7 (1) % (n) of participants
Events consistent with volume depletion ([6]; 2.5 mg): 0 (0) % (n) of participants
Hepatic injury ([6]; 2.5 mg): 0 (0) % (n) of participants
Hypoglycaemia (AE) ([6]; 2.5 mg): 92.3 (12) % (n) of participants
Hypoglycaemia requiring assistance, rate ([6]; 2.5 mg): 0 (0) episodes per 30 days per participant
Hypoglycaemia requiring assistance, total number of episodes ([6]; 2.5 mg): 0 (0) episodes
Ketoacidosis ([6]; 2.5 mg): 0 (0) % (n) of participants
Symptomatic hypoglycaemia with PG <54 mg/dL, rate ([6]; 2.5 mg): 1.5 episodes per 30 days per participant
Symptomatic hypoglycaemia with PG <54 mg/dL, total number of episodes ([6]; 2.5 mg): 18 episodes
Symptomatic hypoglycaemia with PG ≥54 and ≤70 mg/dL, rate ([6]; 2.5 mg): 1.8 episodes per 30 days per participant
Symptomatic hypoglycaemia with PG ≥54 and ≤70 mg/dL, total number of episodes ([6]; 2.5 mg): 22 episodes
participants with genital infection (vulvovaginal candidiasis of mild intensity) ([6]; 2.5 mg): 1 participants
≥1 AE ([6]; 2.5 mg): 92.3 (12) % (n) of participants
≥1 AE leading to discontinuation ([6]; 2.5 mg): 0 (0) % (n) of participants
≥1 Drug-related AE ([6]; 2.5 mg): 84.6 (11) % (n) of participants
≥1 Serious AE ([6]; 2.5 mg): 0 (0) % (n) of participants
≥1 Severe AE ([6]; 2.5 mg): 0 (0) % (n) of participants
Asymptomatic hypoglycaemia with PG ≤70 mg/dL, rate ([6]; 10 mg): 6.7 episodes per 30 days per participant
Asymptomatic hypoglycaemia with PG ≤70 mg/dL, total number of episodes ([6]; 10 mg): 78 episodes
Death ([6]; 10 mg): 0 (0) % (n) of participants
Decreased renal function ([6]; 10 mg): 0 (0) % (n) of participants
Events consistent with UTI ([6]; 10 mg): 0 (0) % (n) of participants
Events consistent with genital infection ([6]; 10 mg): 0 (0) % (n) of participants
Events consistent with volume depletion ([6]; 10 mg): 0 (0) % (n) of participants
Hepatic injury ([6]; 10 mg): 0 (0) % (n) of participants
Hypoglycaemia (AE) ([6]; 10 mg): 100 (12) % (n) of participants
Hypoglycaemia requiring assistance, rate ([6]; 10 mg): 0 (0) episodes per 30 days per participant
Hypoglycaemia requiring assistance, total number of episodes ([6]; 10 mg): 0 (0) episodes
Ketoacidosis ([6]; 10 mg): 0 (0) % (n) of participants
Symptomatic hypoglycaemia with PG <54 mg/dL, rate ([6]; 10 mg): 2.7 episodes per 30 days per participant
Symptomatic hypoglycaemia with PG <54 mg/dL, total number of episodes ([6]; 10 mg): 31 episodes
Symptomatic hypoglycaemia with PG ≥54 and ≤70 mg/dL, rate ([6]; 10 mg): 3.9 episodes per 30 days per participant
Symptomatic hypoglycaemia with PG ≥54 and ≤70 mg/dL, total number of episodes ([6]; 10 mg): 45 episodes
≥1 AE ([6]; 10 mg): 100 (12) % (n) of participants
≥1 AE leading to discontinuation ([6]; 10 mg): 0 (0) % (n) of participants
≥1 Drug-related AE ([6]; 10 mg): 100 (12) % (n) of participants
≥1 Serious AE ([6]; 10 mg): 0 (0) % (n) of participants
≥1 Severe AE ([6]; 10 mg): 0 (0) % (n) of participants
Asymptomatic hypoglycaemia with PG ≤70 mg/dL, total number of episodes ([6]; 25 mg): 140 episodes
Death ([6]; 25 mg): 0 (0) % (n) of participants
Decreased renal function ([6]; 25 mg): 0 (0) % (n) of participants
Events consistent with UTI ([6]; 25 mg): 0 (0) % (n) of participants
Events consistent with genital infection ([6]; 25 mg): 8.3 (1) % (n) of participants
Events consistent with volume depletion ([6]; 25 mg): 0 (0) % (n) of participants
Hepatic injury ([6]; 25 mg): 0 (0) % (n) of participants
Hypoglycaemia (AE) ([6]; 25 mg): 100 (12) % (n) of participants
Hypoglycaemia requiring assistance, rate ([6]; 25 mg): 0 (0) episodes per 30 days per participant
Hypoglycaemia requiring assistance, total number of episodes ([6]; 25 mg): 0 (0) episodes
Ketoacidosis ([6]; 25 mg): 0 (0) % (n) of participants
Symptomatic hypoglycaemia with PG <54 mg/dL, rate ([6]; 25 mg): 1.8 episodes per 30 days per participant
Symptomatic hypoglycaemia with PG <54 mg/dL, total number of episodes ([6]; 25 mg): 21 episodes
Symptomatic hypoglycaemia with PG ≥54 and ≤70 mg/dL, rate ([6]; 25 mg): 1.0 episodes per 30 days per participant
Symptomatic hypoglycaemia with PG ≥54 and ≤70 mg/dL, total number of episodes ([6]; 25 mg): 12 episodes
participants with genital infection (vulvovaginal candidiasis of mild intensity) ([6]; 25 mg): 1 participants
≥1 AE ([6]; 25 mg): 100 (12) % (n) of participants
≥1 AE leading to discontinuation ([6]; 25 mg): 0 (0) % (n) of participants
≥1 Drug-related AE ([6]; 25 mg): 91.7 (11) % (n) of participants
≥1 Serious AE ([6]; 25 mg): 0 (0) % (n) of participants
≥1 Severe AE ([6]; 25 mg): 0 (0) % (n) of participants
DKA events (investigator-reported or adjudicated) ([6]; all doses): No events meeting the criteria for DKA were reported
tolerability ([6]; all three doses (2.5, 10, 25 mg)): generally well tolerated
reduction of incident or worsening nephropathy [7]: 39%
reduction of risk of cardiovascular death [7]: 38%
body weight adjusted mean difference vs placebo (95% CI) (Body weight; 2.5 mg): -1.37 kg
body weight adjusted mean difference vs placebo (95% CI) (Body weight; 10 mg): -1.47 kg
body weight adjusted mean difference vs placebo (95% CI) (Body weight; 25 mg): -1.70 kg
exposure (AUC and Cmax) versus dose ([8]; after a single dose and at steady state): increased proportionally with dose
Tmax ([8]; human, plasma, po): ~1.5 h
time to steady state ([8]; once daily oral dosing, trough concentrations): ≤ 7 days
time to peak plasma level after dosing ([8]; single and multiple oral doses, 2.5-25 mg): 1.5 h
FPG adjusted mean difference vs placebo (95% CI) ([9]; 2.5 mg): -14.27 mg/dL
HbA1c adjusted mean difference vs placebo (95% CI) ([9]; 2.5 mg): −0.20%
FPG adjusted mean difference vs placebo (95% CI) ([9]; 10 mg): -43.63 mg/dL
HbA1c adjusted mean difference vs placebo (95% CI) ([9]; 10 mg): −0.35%
FPG adjusted mean difference vs placebo (95% CI) ([9]; 25 mg): -59.57 mg/dL
HbA1c adjusted mean difference vs placebo (95% CI) ([9]; 25 mg): −0.20%
adjusted effect on UGE [10]: 80.9 g/24 h
